Here are results for four compounds from paper PMC10832541 (Microbial Biotechnology, 2024).

Converted amounts (≈) assume the structure as drawn. “Also recorded” adds a separate entry of the source.

The test system of one data set is Enterococcus faecalis. Description: In vitro antibacterial activity. Type of data set: cell-based. The conditions noted are these: Enterococcus faecalis strains; CLSI guidelines; range over strains.
For a further data set, the system named is Enterococcus faecium. Description: In vitro antibacterial activity. The settings on record: Enterococcus faecium strains; CLSI guidelines; range over strains. Type of data set: cell-based.
For data set [1] the following is noted: in water, compared with NOS‐R at pH 6.0; ref Zhao et al., 2023; cited from earlier work.
The nature of data set [2]: Aqueous solubility at pH 5.0 to 7.0. Type of data set: physicochemical. The conditions noted are these: pH 6, water. In a few lines: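 Test compound quantified by HPLC against a standard curve (31.25–1000 ng/mL), with linear regression of peak area against concentration. Aqueous solubility was determined in solutions of pH 5.0 to 7.0, following a previously described method.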

A further data set relates to MRSE. Description: In vitro antibacterial activity. Type of data set: cell-based, methicillin‐resistant Staphylococcus epidermidis. The conditions noted are these: MRSE strains; CLSI guidelines; range over strains.
A further data set relates to MRSA. Description: In vitro antibacterial activity. Type of data set: cell-based, methicillin‐resistant Staphylococcus aureus. The settings on record: MRSA strains; CLSI guidelines; range over strains.
The subject of data set [3] is MRSA, MRSE, Enterococcus faecalis and Enterococcus faecium. Description: In vitro antibacterial activity, MIC range over all tested pathogens. Type of data set: cell-based. The conditions noted are these: E. faecalis and E. faecium strains.
The subject of a further data set is MRSA infection. Description: In vivo protection of mice infected with MRSA. The conditions noted are these: data not shown.
Another data set relates to SrGT822. Description: Substrate spectrum of SrGT822. Type of data set: biochemical, Streptomyces sp. 147326. The settings on record: dTDP‐L‐rhamnose as donor; LC-MS analysis; products not purified. The gist of the method:
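SrGT822 from Streptomyces sp. 147326 carried a C-terminal His-tag in pET22b(+). It was expressed in E. coli BL21(DE3) with 0.5 mM IPTG at 20°C for 12 h and purified by nickel affinity. Seventeen compounds from various classes were tested as acceptors, with dTDP-L-rhamnose as donor, under the optimized reaction parameters.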

On to `C=C(NC(=O)c1csc(-c2nc3c(cc2O)-c2nc(cs2)C(=O)NC(C(C)O)C(=O)N/C(=C\C)c2nc(cs2)C(=O)NC2CC(O)C(=O)OCc4cccc5[nH]c(c(C)c45)C(=O)SCC(NC(=O)c4csc2n4)c2nc-3cs2)n1)C(N)=O` (stereo not shown) [NOS, Nosiheptide], for which the minimum inhibitory concentration (MIC) in the data set with Enterococcus faecalis and against Enterococcus faecium was 0.0078 to 0.0156 µg/mL throughout. Moreover, the aqueous solubility in [1] was 0.0283 µg/mL (≈ 0.0232 µM).
`C=C(NC(=O)c1csc(-c2nc3c(cc2O[C@@H]2O[C@@H](C)[C@H](O)[C@@H](O)[C@H]2O)-c2nc(cs2)C(=O)NC(C(C)O)C(=O)N/C(=C\C)c2nc(cs2)C(=O)NC2CC(O)C(=O)OCc4cccc5[nH]c(c(C)c45)C(=O)SCC(NC(=O)c4csc2n4)c2nc-3cs2)n1)C(N)=O` (stereo partly shown) [NOS‐R] had a solubility in [2] of 0.526 µg/mL (≈ 0.384 µM). Besides, the MIC against MRSE was in the range of 0.03125 to 0.0625 µg/mL; with MRSA it was 0.03125 to 0.0625 µg/mL; in the data set with Enterococcus faecalis, 0.0078 to 0.0156 µg/mL; against Enterococcus faecium, 0.0078 to 0.0156 µg/mL. In [3], the “MIC values against all the tested pathogens” value fell in the range of 0.0078 to 0.0625 µg/mL. The “in vivo protection against MRSA infection” value in the data set on MRSA infection is given as “new protective effect against MRSA infection in mice; also recorded: potential in vivo protection”.
Consider `CN[C@H](CC(C)C)C(=O)N[C@H]1C(=O)N[C@@H](CC(N)=O)C(=O)N[C@H]2C(=O)N[C@H]3C(=O)N[C@H](C(=O)N[C@H](C(=O)O)c4cc(O)cc(O)c4-c4cc3ccc4O)[C@H](O)c3ccc(c(Cl)c3)Oc3cc2cc(c3O[C@@H]2O[C@H](CO)[C@@H](O)[C@H](O)[C@H]2O[C@H]2C[C@](C)(N)[C@H](O)[C@H](C)O2)Oc2ccc(cc2Cl)[C@H]1O` [Vancomycin], for which the MIC against MRSE fell in the range of 0.125 to 1 µg/mL; against MRSA, 0.25 to 2 µg/mL; against Enterococcus faecalis it was 1 to 2 µg/mL; against Enterococcus faecium, 1 to 2 µg/mL. In addition, the “MIC values against all the tested pathogens” value in [3] is 0.125 to 2 µg/mL.
Turning to nocathiacin I [compound 17], the “conversion rate (monorhamnosylation as a substrate of SrGT822)” value with SrGT822 is “below 60%”.

The MIC is the lowest concentration that inhibits growth of the organism. Low readings indicate inhibition by little substance, high ones a need for much substance. In general, aqueous solubility refers to the dissolved amount per volume that the medium holds. A word on the solubility: it is the concentration that dissolves in the medium under given conditions. A higher solubility goes with a readily soluble substance.
